How the values were obtained:
[1] = folding enthalpy; higher = less favourable; fluorescence melt of hairpins on a sequencing array, two-state fit; details: sodium 0.088 M
Summary of the method: (§1)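 Folding enthalpy and melting temperature come from bootstrapped two-state fits to Cy3 fluorescence of library hairpins carrying annealed Cy3 and quencher oligos on a sequenced MiSeq flow cell. Imaging was done in 50 mM Na-HEPES pH 8.0, 25 mM NaCl, stepping by 2.5 °C up to 60 °C, and signals were normalised to pre-quench Cy3 and to control constructs. Results of four replicates were combined by inverse variance, and fitted temperatures were raised by 9.35 °C to match UV melts.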

[2] = melting temperature; fluorescence melt of hairpins on a sequencing array, two-state fit, raised by 9.35 °C to match UV melts; details: sodium 0.088 M
Summary of the method: as §1

Row | Sequence | folding enthalpy [1] | Tm [2]
1 | GCTGGCACGAAAGTGAGC (((..(((....)))))) | -14.1 kcal/mol | 36.9 °C
2 | GATTGCGAAAGCAACATC ((((((....)))..))) | -9.24 kcal/mol | 28.5 °C
3 | GCAGCGCGAAAGCCCTGC ((((.((....)).)))) | -25.9 kcal/mol | 60.1 °C
4 | GGTCACGGAAACGCGACC ((((.((....)).)))) | -50.2 kcal/mol | 54.4 °C
5 | GCCCGTGGAAACACGAGC ((.((((....)))).)) | -24 kcal/mol | 50.8 °C
6 | GATCGGCCAACCGATC ((((((....)))))) | -38.4 kcal/mol | 55.8 °C
7 | GATCTCCCCGAGATC ((((((...)))))) | -36.9 kcal/mol | 55.3 °C
8 | GGATCGCGAAAGCGTCC (((.(((....)))))) | -22.7 kcal/mol | 52.6 °C
9 | GCGAGGACTCGC ((((....)))) | -31.9 kcal/mol | 56.1 °C
10 | GCGTAGCGAAAGCTCAGC ((..(((....)))..)) | -10.8 kcal/mol | 46 °C
11 | GAATATGGAAACATGTTC (((.(((....))).))) | -32.6 kcal/mol | 37.6 °C
12 | GATCGTCAGGACGATC ((((((....)))))) | -45.6 kcal/mol | 58.3 °C
13 | GCTCTGCGAAAGCCGTGC ((.(.((....)).).)) | -11.9 kcal/mol | 36.2 °C
14 | GGCTGAGGAAACTCGGCC (((.(((....))).))) | -46.7 kcal/mol | 58.3 °C
15 | GATCTATCGGTAGATC ((((((....)))))) | -24.7 kcal/mol | 39.1 °C
16 | GCAGTAGGAAACTACTGC (((((((....))))))) | -54 kcal/mol | 64.6 °C
17 | CGATCCGGAAACGGCTCG (((.(((....))).))) | -28.7 kcal/mol | 48.1 °C
18 | GATCGTACCTACGATC ((((((....)))))) | -50.5 kcal/mol | 55.6 °C
19 | GAGTCCGAAAGGATGCTC ((((((....)))..))) | -16.9 kcal/mol | 40.5 °C
20 | GGTAGGTCGAAAGACACC (((..(((....)))))) | -16.5 kcal/mol | 35.3 °C
21 | GCTCAGCGAAAGCTTAGC (((.(((....))).))) | -44.9 kcal/mol | 49.4 °C
22 | GTAGTCGAAAGACTTTAC ((((((....)))..))) | -13.7 kcal/mol | 29.5 °C
23 | GGGATTGCGAAAGCACCC (((..(((....)))))) | -14.5 kcal/mol | 41.2 °C

Row | Sequence | folding enthalpy [1] | Tm [2]
24 | GATCTCGTGTGAGATC ((((((....)))))) | -37 kcal/mol | 53.1 °C
25 | GTAGTCGAAAGACAGTAC ((((((....)))..))) | -12.5 kcal/mol | 27.2 °C
26 | GCCAAGCGAAAGCCTCGC ((.(.((....)).).)) | -5.93 kcal/mol | 23.1 °C
27 | GGAAATTCGAAAGAATCC (((..(((....)))))) | -9.79 kcal/mol | 26 °C
28 | GGGTACGAAAGTATACCC ((((((....)))..))) | -25.9 kcal/mol | 43.9 °C
29 | GTCGTTGCGAAAGCAGAC (((..(((....)))))) | -21.1 kcal/mol | 49.2 °C
30 | GCAATCGAAAGATGCTGC ((((((....)))..))) | -28.2 kcal/mol | 51.1 °C
31 | GATCCAAGAATGGATC ((((((....)))))) | -30.2 kcal/mol | 46.7 °C
32 | GCGGTGCGAAAGCAAGGC ((..(((....)))..)) | -19.1 kcal/mol | 51.2 °C
33 | GATCAATGAGTTGATC ((((((....)))))) | -37.1 kcal/mol | 48.4 °C
34 | GCATCGGGAAACCGACAC (..((((....))))..) | -11.9 kcal/mol | 25.8 °C
35 | GGTTGCGGAAACGCGATC (.(.(((....))).).) | -19.7 kcal/mol | 41.7 °C
36 | GTGATACCGAAAGGTCAC (((..(((....)))))) | -19.5 kcal/mol | 41.9 °C
37 | GAGCCCGAAAGGGATCTC ((((((....)))..))) | -24.6 kcal/mol | 69 °C
38 | GGACCCGGAAACAGGCCC ((.((.(....).)).)) | -16.9 kcal/mol | 29 °C
39 | GGAAATCGAAAGATCTCC (((.(((....))).))) | -26.1 kcal/mol | 34.9 °C
40 | GCCTGCGGAAACACAGGC (((((.(....).))))) | -40.8 kcal/mol | 52.4 °C
41 | GACCCGCGAAAGCGGTC (((.(((....)))))) | -10 kcal/mol | 52.1 °C
42 | GTTCAGGAAACTGAAC ((((((....)))))) | -36.7 kcal/mol | 53.8 °C
43 | GATCGAATTTCGATC ((((((...)))))) | -46.1 kcal/mol | 51.5 °C
44 | GATCAAGTACTTGATC ((((((....)))))) | -45.2 kcal/mol | 51.9 °C
45 | GATCTGAGGCAGATC ((((((...)))))) | -31.4 kcal/mol | 47.5 °C
46 | GACTGACGAAAGTCCGTC (((.(((....))).))) | -29.4 kcal/mol | 49.2 °C

Row | Sequence | folding enthalpy [1] | Tm [2]
47 | GGCATCGAAAGATCTGCC ((((((....)))..))) | -24.9 kcal/mol | 39.6 °C
48 | GTACACCGAAAGGTCTAC (((.(((....))).))) | -15.3 kcal/mol | 30.9 °C
49 | GCGAACGCTCGC ((((....)))) | -12.2 kcal/mol | 59.6 °C
50 | GTGTGATCGAAAGATCAC (((..(((....)))))) | -14 kcal/mol | 66.7 °C
51 | GCGCAGCGAAAGCAGGGC ((.(.((....)).).)) | -10.2 kcal/mol | 51.2 °C
52 | GCACTGCGAAAGCCGCGC ((.(.((....)).).)) | -21 kcal/mol | 45.4 °C
53 | GCAAGGAAACTTGC (((((....))))) | -26.6 kcal/mol | 53.3 °C
54 | GCGATCGAAAGATTTCGC ((((((....)))..))) | -26.4 kcal/mol | 39.8 °C
55 | GCCTGAGGAAACTCAAGC ((.((((....)))).)) | -21.6 kcal/mol | 35.1 °C
56 | GATCAGCGTGCTGATC ((((((....)))))) | -37.1 kcal/mol | 67.2 °C
57 | GATCTTAGACAAGATC ((((((....)))))) | -30.2 kcal/mol | 37.3 °C
58 | GGAAGAGGAAACTTTTCC ((((.((....)).)))) | -15.8 kcal/mol | 32.8 °C
59 | GCATATGGAAACATATGC (((((((....))))))) | -41.6 kcal/mol | 56.3 °C
60 | GTCTCGGGAAACCGAGGC (.(((((....))))).) | -29 kcal/mol | 57.6 °C
61 | GGGCAAGGAAACCTGCCC (((((.(....).))))) | -37.7 kcal/mol | 57.5 °C
62 | GCTAAGCGAAAGCTCGGC ((..(((....)))..)) | -19.7 kcal/mol | 39.7 °C
63 | GTTGCAGGAAACTGCAAC (((((((....))))))) | -39.6 kcal/mol | 68 °C
64 | GCTCCCGGAAACGGGAAC (.(((((....))))).) | -15 kcal/mol | 43 °C
65 | GATCCAGGAAACCGGATC (((((.(....).))))) | -33.3 kcal/mol | 45.7 °C
66 | GATCCCTCGCGGGATC ((((((....)))))) | -39.1 kcal/mol | 59.6 °C
67 | GCTCGCCGAAAGGCTAGC (((.(((....))).))) | -27.9 kcal/mol | 54.6 °C
68 | GGAAGTGGAAACATTTCC ((((.((....)).)))) | -27.9 kcal/mol | 40.3 °C
69 | GAAGCCCGAAAGGGTTC (((.(((....)))))) | -16 kcal/mol | 47.7 °C

— the array DNA melting data of Ke et al. (doi:10.1101/2024.01.08.574731)
